Results taken from ChEMBL document CHEMBL1148140, “Isolation of streptonigrin and its novel derivative from Micromonospora as inducing agents of p53-dependent cell apoptosis” (J Nat Prod, 2002).
Activity calls are given as the source filed them. The calls are words filed in the database; no cut-off is given here.

What was measured:
[1] = test system: SH-SY5Y; assay: Cytotoxicity against human SH-SY5Y cells overexpressing dominant negative mutant of p53; type: functional, cell-based
How it was run: (§1)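 Viability by MTS tetrazolium reduction. Neuroblastoma SH-SY5Y and SH-SY5Y-5.6 lines (HA-tagged 91-aa mini p53) were seeded the day before at 10⁵ cells/mL in RPMI with hygromycin 0.1 mg/mL. Exposure was 24 h; MTS was added at hour 20 (final 0.04 mg/well) for 4 h at 37 °C. Dose-response was run on reproducible hits.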

[2] = test system: SH-SY5Y; assay: Cytotoxicity against human wild type SH-SY5Y cells; type: functional, cell-based; how it was run: as §1
[3] = test system: SH-SY5Y; assay: Cytotoxicity against human SH-SY5Y cells overexpressing dominant negative mutant of p53 upto 100 uM; type: functional, cell-based; how it was run: as §1
[4] = test system: SH-SY5Y; assay: Cytotoxicity against human wild type SH-SY5Y cells upto 100 uM; type: functional, cell-based; how it was run: as §1
[5] = test system: SH-SY5Y; assay: Induction of apoptosis in human SH-SY5Y cells assessed as nuclear accumulation of p53; type: functional, cell-based
[6] = test system: SH-SY5Y; assay: Selectivity ratio of IC50 for human SH-SY5Y cells overexpressing dominant negative mutant of p53 to IC50 for human wild type SH-SY5Y cells; type: functional
[7] = test system: SH-SY5Y; assay: Induction of apoptosis in human SH-SY5Y cells assessed as DNA ladder activity; type: functional, cell-based

SMILES | IC50 [1] [µM] | IC50 [2] [µM] | Activity [3] | Activity [4] | Activity [5] | Ratio IC50 [6] | Activity [7]
COC1=C(NC(C)C(C)=O)C(=O)c2nc(-c3nc(C(=O)O)c(C)c(-c4ccc(OC)c(OC)c4O)c3N)ccc2C1=O (stereo not drawn) | 75 | 0.9 | – | – | – | – | –
CC(C)/C=c1\[nH]c(=O)/c(=C/c2ccccc2)[nH]c1=O | – | – | inactive | inactive | – | – | –
C[C@H]1CNCCN1S(=O)(=O)c1cccc2cnccc12 | 80 | 40 | – | – | – | – | –
CC(C)/C=c1\c(=O)[nH]/c(=C\c2ccccc2)c(=O)n1C | – | – | inactive | inactive | – | – | –
COC1=C(N)C(=O)c2nc(-c3nc(C(=O)O)c(C)c(-c4ccc(OC)c(OC)c4O)c3N)ccc2C1=O [STREPTONIGRIN] | 4.6 | 0.05 | – | – | Active | 92 | Active
